According to ChEMBL document CHEMBL3272224, “Synthesis and hypotensive activity of N-alkyl-N"-cyano-N'-pyridylguanidines” (J Med Chem, 1978):
Calls of active or inactive are those of the source. The rule behind the calls is not given here.

Key:
[1] = Toxicity in po dosed Sprague-Dawley rat assessed as mortality after 7 days; type: organism-based; conditions: in vivo
Rattus norvegicus [2] = test: Hypotensive activity in spontaneously hypertensive Wistar-Okamoto rat assessed as maximum change in mean blood pressure at 2.5 mg/kg, po relative to control; type: functional
Summary of the method: (§1)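 Spontaneously hypertensive Wistar-Okamoto rats, five per dose, received compound orally, dissolved or suspended in 0.5% carboxymethylcellulose. Blood pressure was measured indirectly by tail cuff in restrained conscious rats before dosing and at 2, 4, 6, 8, 12 and 24 h. Maximum change was measured after a single administration and given as mean ± error.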

Rattus norvegicus [3] = test: Hypotensive activity in spontaneously hypertensive Wistar-Okamoto rat assessed as maximum change in mean blood pressure at 5 mg/kg, po relative to control; type: functional; summary of the method: as §1
Rattus norvegicus [4] = test: Hypotensive activity in spontaneously hypertensive Wistar-Okamoto rat assessed as maximum change in mean blood pressure at 10 mg/kg, po relative to control; type: functional; summary of the method: as §1
Rattus norvegicus [5] = test: Hypotensive activity in spontaneously hypertensive Wistar-Okamoto rat assessed as time required for persistence of hypotensive effect at 2.5 mg/kg, po; type: functional
Summary of the method: (§2)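 SHR (Wistar-Okamoto), five per dose, were given an oral dose in 0.5% carboxymethylcellulose. Indirect cuff pressure in restrained conscious rats was read before dosing and at 2, 4, 6, 8, 12 and 24 h. Duration (h) was scored while pressure remained 15 mmHg or more below the initial reading.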

Rattus norvegicus [6] = test: Hypotensive activity in spontaneously hypertensive Wistar-Okamoto rat assessed as time required for persistence of hypotensive effect at 5 mg/kg, po; type: functional; summary of the method: as §2
Rattus norvegicus [7] = test: Hypotensive activity in spontaneously hypertensive Wistar-Okamoto rat assessed as time required for persistence of hypotensive effect at 10 mg/kg, po; type: functional; summary of the method: as §2
Canis familiaris [8] = test: Hypotensive activity in conscious renal hypertensive dog assessed as maximum change in mean blood pressure at 2.5 mg/kg, po measured for 8 hrs relative to control; type: functional, Canis lupus familiaris
Summary of the method: (§3)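 Renal hypertensive dogs, conscious, dosed orally in soft gelatin capsules, three dogs per dose. Mean blood pressure was taken indirectly with an Arteriosonde, standing animals in a semi-insonorized room, just before dosing and then hourly for 8 h. Maximum change was measured after a single administration and given as mean ± error.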

Canis familiaris [9] = test: Hypotensive activity in conscious renal hypertensive dog assessed as maximum change in mean blood pressure at 5 mg/kg, po measured for 8 hrs relative to control; type: functional, Canis lupus familiaris; summary of the method: as §3
Canis familiaris [10] = test: Hypotensive activity in conscious renal hypertensive dog assessed as maximum change in mean blood pressure at 10 mg/kg, po measured for 8 hrs relative to control; type: functional, Canis lupus familiaris; summary of the method: as §3
Canis familiaris [11] = test: Hypotensive activity in conscious renal hypertensive dog assessed as time required for persistence of hypotensive effect at 2.5 mg/kg, po measured for 8 hrs; type: functional, Canis lupus familiaris
Summary of the method: (§4)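 Conscious renal hypertensive dogs received single oral doses in soft gelatin capsules, three per dose. Indirect standing blood pressure was read before dosing and hourly to 8 h. Duration (h) was the time the pressure stayed 15 mmHg or more below the initial value, which was taken as persistence of the hypotensive effect.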

Canis familiaris [12] = test: Hypotensive activity in conscious renal hypertensive dog assessed as time required for persistence of hypotensive effect at 5 mg/kg, po measured for 8 hrs; type: functional, Canis lupus familiaris; summary of the method: as §4
Canis familiaris [13] = test: Hypotensive activity in conscious renal hypertensive dog assessed as time required for persistence of hypotensive effect at 10 mg/kg, po measured for 8 hrs; type: functional, Canis lupus familiaris; summary of the method: as §4
Rattus norvegicus [14] = test: Toxicity in rat assessed as change in cardiac noradrenaline level at 0.1 mg/kg; type: organism-based, Heart; parameters: dose 0.1 mg/kg; conditions: in vivo
Summary of the method: (§5)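 Rats were given single or repeated (5 days) administration, and cardiac noradrenaline levels were measured.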

Rattus norvegicus [15] = test: Toxicity in rat assessed as change in cardiac noradrenaline level at 0.1 mg/kg for 5 days; type: organism-based, Heart; parameters: dose 0.1 mg/kg; conditions: in vivo, 120 h; summary of the method: as §5
Rattus norvegicus [16] = species: Rattus norvegicus; test: Toxicity in rat assessed as effect on contraction of nictitating membranes by preganglionic stimulation; type: organism-based, Nictitating membrane; conditions: in vivo
[17] = Toxicity in po dosed mouse assessed as mortality after 7 days; conditions: in vivo
Rattus norvegicus [18] = test: Hypotensive activity in po dosed spontaneously hypertensive Wistar-Okamoto rat assessed as dose required to cause 30 mmHg fall of blood pressure administered for 5 days; type: functional; conditions: 120 h, read-out: MED
Rattus norvegicus [19] = test: Hypotensive activity in spontaneously hypertensive Wistar-Okamoto rat assessed as maximum change in mean blood pressure at 0.01 mg/kg, po relative to control; type: functional; summary of the method: as §1
Rattus norvegicus [20] = test: Hypotensive activity in spontaneously hypertensive Wistar-Okamoto rat assessed as maximum change in mean blood pressure at 0.05 mg/kg, po relative to control; type: functional; summary of the method: as §1
Rattus norvegicus [21] = test: Hypotensive activity in spontaneously hypertensive Wistar-Okamoto rat assessed as maximum change in mean blood pressure at 0.1 mg/kg, po relative to control; type: functional; summary of the method: as §1
Rattus norvegicus [22] = test: Hypotensive activity in spontaneously hypertensive Wistar-Okamoto rat assessed as time required for persistence of hypotensive effect at 0.01 mg/kg, po; type: functional; summary of the method: as §2
Rattus norvegicus [23] = test: Hypotensive activity in spontaneously hypertensive Wistar-Okamoto rat assessed as time required for persistence of hypotensive effect at 0.05 mg/kg, po; type: functional; summary of the method: as §2
Rattus norvegicus [24] = test: Hypotensive activity in spontaneously hypertensive Wistar-Okamoto rat assessed as time required for persistence of hypotensive effect at 0.1 mg/kg, po; type: functional; summary of the method: as §2
Canis familiaris [25] = test: Hypotensive activity in conscious renal hypertensive dog assessed as maximum change in mean blood pressure at 0.05 mg/kg, po measured for 8 hrs relative to control; type: functional, Canis lupus familiaris; summary of the method: as §3
Canis familiaris [26] = test: Hypotensive activity in conscious renal hypertensive dog assessed as maximum change in mean blood pressure at 0.1 mg/kg, po measured for 8 hrs relative to control; type: functional, Canis lupus familiaris; summary of the method: as §3
Canis familiaris [27] = test: Hypotensive activity in conscious renal hypertensive dog assessed as maximum change in mean blood pressure at 0.25 mg/kg, po measured for 8 hrs relative to control; type: functional, Canis lupus familiaris; summary of the method: as §3
Canis familiaris [28] = test: Hypotensive activity in conscious renal hypertensive dog assessed as time required for persistence of hypotensive effect at 0.05 mg/kg, po measured for 8 hrs; type: functional, Canis lupus familiaris; summary of the method: as §4
Canis familiaris [29] = test: Hypotensive activity in conscious renal hypertensive dog assessed as time required for persistence of hypotensive effect at 0.1 mg/kg, po measured for 8 hrs; type: functional, Canis lupus familiaris; summary of the method: as §4
Canis familiaris [30] = test: Hypotensive activity in conscious renal hypertensive dog assessed as time required for persistence of hypotensive effect at 0.25 mg/kg, po measured for 8 hrs; type: functional, Canis lupus familiaris; summary of the method: as §4
Rattus norvegicus [31] = test: Hypotensive activity in po dosed spontaneously hypertensive Wistar-Okamoto rat relative to guancydine; type: functional
Felis catus = species: Felis catus; test: Hypotensive activity in decerebrated cat; type: functional, organism-based

SMILES	LD50 at 168 h [1] [mg/kg]	minimal effective dose (Rattus norvegicus [18]) [mg/kg]	Activity (Rattus norvegicus [19]) [mmHg]	Activity (Rattus norvegicus [20]) [mmHg]	Activity (Rattus norvegicus [21]) [mmHg]	Time (Rattus norvegicus [22]) [h]	Time (Rattus norvegicus [23]) [h]	Time (Rattus norvegicus [24]) [h]	Activity (Canis familiaris [25]) [mmHg]	Activity (Canis familiaris [26]) [mmHg]	Time (Canis familiaris [28]) [h]	Time (Canis familiaris [29]) [h]	fold change (FC) (Rattus norvegicus [31])	Activity (Felis catus)	also measured
CCC(C)(C)/N=C(/S)Nc1cccnc1	460	–	–	–	–	–	–	–	–	–	–	–	–	–	Activity (Rattus norvegicus [2]): -35 mmHg; Activity (Rattus norvegicus [3]): -47 mmHg; Activity (Rattus norvegicus [4]): -69 mmHg; Time (Rattus norvegicus [5]): 2 h; Time (Rattus norvegicus [6]): 2 h; Time (Rattus norvegicus [7]): >4 h; Activity (Canis familiaris [8]): -14 mmHg; Activity (Canis familiaris [9]): -28 mmHg; Activity (Canis familiaris [10]): -43 mmHg; Time (Canis familiaris [11]): 2 h; Time (Canis familiaris [12]): 2 h; Time (Canis familiaris [13]): 4 h
CC(C)(C)/N=C(/NC#N)Nc1cccnc1	278	0.1	-26	-37	-72	4	6	>8	-25	-45	2	4	100	Active	Activity (Rattus norvegicus [14]): Non-toxic; Activity (Rattus norvegicus [15]): Non-toxic; Activity (Rattus norvegicus [16]): Non-toxic; LD50 at 168 h [17]: > 1000 mg/kg; Activity (Canis familiaris [27]): -62 mmHg; Time (Canis familiaris [30]): 6 h
CCC(C)(C)/N=C(\NC#N)Nc1cccnc1	–	0.1	-27	-72	>-100	2	4	4	-41	-69	4	>6	100	Active	–
